Screening results (PubChem)
ABCB6 inh MLPCN: inhibitors of human ABC transporter ABCB6 | Q9NP58 | K562-ABCB6 porphyrin accumulation, flow cytometry, 1 h; active compounds read low | fluorescence ratio to DMSO, % at 10 µM | 360,000 compounds, 0.19% hits | AID 602162;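 active = fluorescence ratio to DMSO below 75%, the collection mean minus 3 SD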;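 note: signal is porphyrin accumulated inside mitochondria; 100% equals median channel fluorescence of DMSO control wells; lower ratio means ABCB6 inhibition with less porphyrin fluorescence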
MC4R barr agon: agonists of human melanocortin 4 receptor (MC4R) beta-arrestin; P32245; U2OS MC4R beta-arrestin complementation, luminescence; percent of melanotan II response, DMSO zero; activation, % at 8.9 µM; 360,000 compounds, 0.98% hits; AID 540308;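 active = activation above a per-plate cutoff, the mean activation of sample wells on that plate plus 3 SD, cut at about 8% in these data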
TbMetRS inhib: blocks T. brucei methionyl-tRNA synthetase activity; purified T. brucei MetRS, ATP depletion, Kinase-Glo luminescence; inhibition, % at 11.9 µM; 360,000 compounds, 0.4% hits;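 active = inhibition above a per-plate cutoff of the control wells' mean inhibition plus 3 SD, cut at about 5.5% in these data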;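 note: 0% = DMSO wells median and 100% = median of wells with control inhibitor compound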
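System: purified T. brucei MetRS enzyme / Detection: Kinase-Glo luciferase luminescence reporting remaining unconsumed ATP / Medium: HEPES buffer with MgCl2, KCl, DTT, spermine, BSA, pyrophosphatase / Replication: singlicate, one well per compound / Evaluation: percent inhibition relative to median high and low control wells / Schedule: 2 h aminoacylation at 25 °C after 15 min preincubation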
iPSC survival up: enhancers of human iPSC single-cell survival; survival enhancement, % at 20 µM; 360,000 compounds, 0.044% hits; hiPSC single-cell survival, ATPlite luminescence; 100% = ROCK inhibitor wells, 0% = DMSO; in the data active = survival enhancement above about 18%;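 note: cells exposed to compounds for 16 hours before the ATP read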
Granule exo inh: lytic granule exocytosis inhibition | 360,000 compounds, 0.66% hits | TALL-104 LAMP-1 surface exposure, flow cytometry; cells stimulated with thapsigargin and PMA | inhibition, % at 10 µM;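 active = inhibition above about 55%, limit read from the data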
MC4R antagonist: antagonists of human melanocortin 4 receptor (MC4R) | P32245 | MC4R-expressing cells, MTII-stimulated cAMP, LANCE TR-FRET | inhibition, % at 6.5 µM | 360,000 compounds, 0.48% hits | AID 540295;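 active = inhibition above its plate's cutoff, the mean of tested wells on that plate plus 3 SD, cut at about 29% in these data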;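 note: 0% = Melanotan II alone and 100% = Melanotan II plus saturating MCL0020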
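System: U2OS cells stably expressing human melanocortin 4 receptor (MC4R). Reagent: Melanotan II challenge after compound preincubation. Doses: 6.5 µM. Times: 30-min compound, 1-h challenge, 1-h detection, room temperature. Measured by: TR-FRET with Eu-cAMP and labeled anti-cAMP, 671 nm. Replicates: singlicate.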
Exocytosis CP01: blocks lytic granule exocytosis. shares compounds with Granule exo inh. TALL-104 cells, LAMP-1 externalization, flow cytometry; stimulated with PMA plus thapsigargin. inhibition, % at 10 µM. 1,500 compounds, 11% hits; in the data active = inhibition above about 60%;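 note: 0% = stimulated vehicle wells and 100% = unstimulated wells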
Active calls of the source: *; x = no result given. The list is not random: actives were taken first. Their share in the collection is about 2.6%.

SMILES | ABCB6 inh MLPCN | MC4R barr agon | TbMetRS inhib | iPSC survival up | Granule exo inh | MC4R antagonist | Exocytosis CP01
CCN1CCN(c2ccc(NC(=O)CCc3c(C)nc4c(-c5ccc(F)cc5)c(C)nn4c3C)cc2)CC1 | 104 | 0 | -1 | -4 | 57* | 4 | -10
COc1ccc(C(=O)N2CCCCC2c2cc(C(=O)NCc3cccnc3)no2)cc1 (centres undefined) | 100 | 3 | 0 | -2 | 1 | 10 | x
O=C(CC1(CC2=NS(=O)(=O)c3ccccc3N2)CCCC1)NCCc1ccccc1 | 102 | 0 | 0 | 0 | 2 | 1 | x
Cc1c(NS(=O)(=O)c2cc(C(=O)NCc3cccnc3)ccc2Cl)c(=O)n(-c2ccccc2)n1C | 98 | -2 | 0 | 0 | 5 | 7 | x
S=c1[nH]nc(-c2cccs2)n1C1CCCCC1 | 94 | 0 | 0 | 0 | -2 | 5 | x
Cc1ccc2nc(SCC(=O)N(C)C3CCS(=O)(=O)C3)[nH]c2c1 (centres undefined) | 98 | -2 | 0 | 0 | -2 | 8 | x
COc1ccc(C(=O)NCCCCNC(=O)c2ccc(OC)c(OC)c2)cc1OC | 100 | 3 | 0 | 0 | 0 | 8 | x
S=C(NCc1cccnc1)Nc1cccc(Cl)c1 | 94 | -2 | 5 | 9 | -7 | 4 | x
Cc1ccccc1CNC(=O)C1CCCN(c2nnc(C)c3c(C)n(-c4ccccc4)nc23)C1 (centres undefined) | 93 | 6 | 0 | 0 | 74* | 9 | 1
O=C1Nc2ccccc2C12Nc1ccccc1-c1nc3ccccc3n12 (centres undefined) | 97 | -1 | -1 | 2 | 56* | 3 | -3
CCN(c1ccc(OC)cc1)S(=O)(=O)c1ccc(-c2cc(C)no2)s1 | 100 | -2 | -1 | 0 | 75* | 1 | -5
CCN(CC(=O)Nc1ccc(NC(C)=O)cc1)C(=O)c1n[nH]c(=O)c2ccccc12 | 95 | -1 | 0 | -1 | 2 | 8 | x
Clc1ccc(CSc2nncn2-c2ccc3c(c2)OCCO3)cc1 | 104 | -2 | 0 | 0 | 72* | -22 | -12
CCOc1ccc(-c2cnc(NCc3cccc4ccccc34)n2CCOC)cc1 | 85 | -1 | -1 | -1 | 111* | -1 | 1
O=C(Nc1ccc2nc(-c3cccs3)c(-c3cccs3)nc2c1)NC1CC1 | 100 | -1 | 0 | -3 | 99* | 14 | 103*
CCOC(=O)CC1C(=O)NCCN1S(=O)(=O)c1ccc(Br)cc1 (centres undefined) | 99 | -1 | 0 | 0 | 3 | 1 | x
Cc1cc(Br)cn2c(Cc3ccsc3)c(-c3ccco3)nc12 | 102 | x | 0 | 2 | 60* | x | -15
CCOC(=O)C1CCN(S(=O)(=O)c2ccc(OC)c(OC)c2)CC1 | 102 | 0 | 0 | -1 | -2 | 12 | x
O=c1c2ccccc2c(/C=N/c2n[nH]c(CCCO)n2)c(O)n1-c1ccccc1Cl | 97 | -1 | -1 | -1 | 4 | -39 | x
CC(=O)NC(c1cccs1)c1cc(Cl)c2ccccc2c1O (centres undefined) | 103 | 0 | 1 | 1 | 73* | 2 | -12
COc1cccc(C(=O)Nc2cccc(C(=O)NCC(C)C)c2)c1 | 91 | 0 | 0 | 6 | -9 | 9 | x
O=C(Nc1ccc2oc(-c3ccccc3F)nc2c1)c1ccc2c(c1)OCCO2 | 99 | 4 | -1 | -1 | 85* | -4 | 45
CCOC(=O)C1(CCOc2ccccc2)CCN(CCCn2cccn2)CC1 | 95 | -4 | -1 | 0 | 59* | -4 | -4
CCOC(=O)c1[nH]c2ccccc2c1NC(=O)c1ccc2c(c1)OCO2 | 97 | 1 | -1 | -2 | -2 | -1 | x
Cc1ccc(C(=O)N/C(=C\c2ccc(-c3ccccc3[N+](=O)[O-])o2)C(=O)NCCCN(C)C)cc1 | 121 | -3 | 0 | 0 | 77* | -5 | -3
CN(Cc1ccc2ccccc2c1)C(=O)c1ccc(C(F)(F)F)cc1 | 83 | 0 | 0 | 0 | 60* | -1 | -11
